For orientation: IC50 means the midpoint of a concentration-inhibition curve. What is called half-life is the time needed for the level to fall by half in the phase considered. Broadly, the Cmax is the maximum level reached in the sampled fluid or tissue. The AUC is the area under the concentration-time curve, a measure of exposure. In general, clearance refers to the rate of elimination divided by the concentration. Read a low clearance as inefficient removal.

Data on one compound can be found in ChEMBL document CHEMBL4406857, “Discovery of new small molecule inhibitors targeting isocitrate dehydrogenase 1 (IDH1) with blood-brain barrier penetration” (Eur J Med Chem, 2019).

In data set [1] the target is T1, Isocitrate dehydrogenase [NADP] cytoplasmic (Homo sapiens, UniProt O75874, R132C). In words: Inhibition of IDH1 R132C mutant in human HT1080 cells assessed as reduction in 2-HG production incubated with compound for 48 hrs by D2HG assay kit based fluorescence assay. It counts as cell-based.
Data set [2] can be described thus: Drug uptake in brain of athymic BALB/c nude mouse xenografted with human HT1080 cells at 50 to 150 mg/kg, po administered as a single dose via gavage measured upto 24 hrs post dosing by LC-MS/MS analysis. It counts as ADME, organism-based. The settings on record: in vivo. The method in brief:
(§1)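 Female athymic nude mice carrying subcutaneous right-flank HT1080 xenografts (5 × 10^6 cells in PBS/Matrigel 1:1). Compound given by oral gavage as a suspension in 0.5% MC + 0.5% Tween 80 in water, 10 ml/kg. Blood taken by orbital sinus bleed; brain and tumour collected at 2, 6, 12 and 24 h, homogenized in PBS. Samples acetonitrile-precipitated with dexamethasone internal standard and measured by LC/MS/MS.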
For orientation: Xenograft models place foreign cells or tissue in a host animal.

A short description of data set [3]: Drug uptake in plasma of athymic BALB/c nude mouse xenografted with human HT1080 cells at 50 to 150 mg/kg, po administered as a single dose via gavage measured upto 24 hrs post dosing by LC-MS/MS analysis. The settings on record: in vivo. It counts as ADME, organism-based. The method in brief: as §1
Data set [4] in a line: Half life in ICR mouse at 5 mg/kg, po measured upto 24 hrs by LCMS analysis. The settings on record: in vivo. The format is ADME, organism-based. Put shortly:
(§2)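 Male ICR mice (6-8 weeks, 20-25 g), nine animals, dosed 1 mg/kg by slow intravenous injection or 5 mg/kg orally. Blood sampled into EDTA at 5 min (iv only), 15 min, 30 min, 1, 2, 4, 8 and 24 h. Plasma stored at -20 °C, prepared by acetonitrile protein precipitation with dexamethasone internal standard, and analysed for parent compound. Values are means of three replicates.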

The target of data set [5] is T1, Isocitrate dehydrogenase [NADP] cytoplasmic. In words: Inhibition of recombinant human C-terminal His8-tagged IDH1 R132C mutant expressed in Escherichia coli BL21 assessed as reduction in NADPH consumption using alpha-ketoglutarate as substrate preincubated for 60 mins followed by substrate addition and measured for 60 mins in presence of NADPH by diaphorase/resazurin-based fluorescence assay. On the technique in general: Resazurin is reduced to fluorescent resorufin, in cell work by metabolically active cells.

A short description of data set [6]: Cmax in ICR mouse at 5 mg/kg, po measured upto 24 hrs by LCMS analysis. Details: dose 5 mg/kg, route oral. The settings on record: in vivo. It counts as ADME, organism-based. Put shortly:
as §2

The nature of data set [7]: AUC in ICR mouse at 5 mg/kg, po measured upto 24 hrs by LCMS analysis. It counts as ADME, organism-based. Details: dose 5 mg/kg, time < 24 hr, route oral. The settings on record: in vivo. Put shortly:
as §2

In a further data set the test system is HT-1080. In words: In vivo inhibition of IDH1 R132C mutant in human HT1080 cells xenografted in athymic BALB/c nude mouse assessed as reduction in 2-HG level in tumor tissue at 50 mg/kg, po administered as a single dose via gavage measured upto 24 hrs post dosing by LC-MS/MS analysis. The format is functional, organism-based. The method in brief: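 HT1080 subcutaneous xenografts in female athymic nude mice, randomized block design, 12 mice per group. Oral gavage of suspension (0.5% MC + 0.5% Tween 80 in water, 10 ml/kg). Tumours collected at 2, 6, 12 and 24 h and frozen in liquid nitrogen. 2-HG measured by LC/MS/MS; percent inhibition taken relative to vehicle-treated mice, reported as mean ± SEM.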

A short description of data set [8]: AUC in ICR mouse at 1 mg/kg, iv measured upto 24 hrs by LCMS analysis. The format is ADME, organism-based. Details: time < 24 hr, dose 1 mg/kg, route intravenous. The following applies: in vivo. Put shortly: as §2
The nature of data set [9]: Volume of distribution at steady state in ICR mouse at 1 mg/kg, iv measured upto 24 hrs by LCMS analysis. It counts as ADME, organism-based. The settings on record: in vivo, read-out: Vdss. The method in brief:
as §2

The nature of data set [10]: Oral bioavailability in ICR mouse at 5 mg/kg measured upto 24 hrs by LCMS analysis. It counts as ADME, organism-based. The following applies: ICR, in vivo. Put shortly:
as §2

Data set [11] deals with Isocitrate dehydrogenase [NADP] cytoplasmic (Homo sapiens, UniProt O75874). The experiment in a line: Inhibition of wild type recombinant human C-terminal His8-tagged IDH1 expressed in Escherichia coli BL21 assessed as reduction in NADP consumption using DL-isocitrate as substrate preincubated for 60 mins followed by substrate addition and measured for 60 mins in presence of NADP by diaphorase/resazurin-based fluorescence assay.

Data set [12] in a line: Half life in ICR mouse at 1 mg/kg, iv measured upto 24 hrs by LCMS analysis. The format is ADME, organism-based. The following applies: in vivo. The method in brief: as §2
Data set [13] in a line: Drug uptake in tumor of athymic BALB/c nude mouse xenografted with human HT1080 cells at 50 to 150 mg/kg, po administered as a single dose via gavage measured upto 24 hrs post dosing by LC-MS/MS analysis. The settings on record: in vivo. It counts as ADME, organism-based, Neoplasm. Put shortly: as §1
Data set [14] in a line: Clearance in ICR mouse at 1 mg/kg, iv measured upto 24 hrs by LCMS analysis. It counts as ADME, organism-based. The following applies: in vivo. The method in brief: as §2
For data set [15], the system named is Isocitrate dehydrogenase [NADP] cytoplasmic (Homo sapiens), O75874 [R132H]. In words: Inhibition of human IDH1 R132H mutant transfected in GL261 cells assessed as reduction in 2-HG production at 100 nM incubated with compound for 48 hrs by D2HG assay kit based fluorescence assay. The format is cell-based.
Data set [16] concerns the target Isocitrate dehydrogenase [NADP] cytoplasmic (Homo sapiens, UniProt O75874, R132H). The experiment in a line: Inhibition of recombinant human C-terminal His8-tagged IDH1 R132H mutant expressed in Escherichia coli BL21 assessed as reduction in NADPH consumption using alpha-ketoglutarate as substrate preincubated for 60 mins followed by substrate addition measured for 60 mins in presence of NADPH by diaphorase/resazurin-based assay.

Active and inactive are the calls of the source.

T1 sequence (O75874 2-414 R132C limits assumed): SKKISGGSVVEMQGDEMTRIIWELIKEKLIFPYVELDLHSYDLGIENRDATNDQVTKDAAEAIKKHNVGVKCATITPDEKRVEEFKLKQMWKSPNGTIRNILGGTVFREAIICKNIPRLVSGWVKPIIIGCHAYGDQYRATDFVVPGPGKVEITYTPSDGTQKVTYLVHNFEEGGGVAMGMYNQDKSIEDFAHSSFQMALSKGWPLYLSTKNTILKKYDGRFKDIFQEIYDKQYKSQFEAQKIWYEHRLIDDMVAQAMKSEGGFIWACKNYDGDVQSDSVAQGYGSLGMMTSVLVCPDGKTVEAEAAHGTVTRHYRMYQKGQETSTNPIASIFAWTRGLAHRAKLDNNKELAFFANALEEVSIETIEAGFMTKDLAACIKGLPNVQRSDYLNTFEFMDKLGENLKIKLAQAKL
Sequence of Isocitrate dehydrogenase [NADP] cytoplasmic (Homo sapiens, UniProt O75874) (O75874 whole entry): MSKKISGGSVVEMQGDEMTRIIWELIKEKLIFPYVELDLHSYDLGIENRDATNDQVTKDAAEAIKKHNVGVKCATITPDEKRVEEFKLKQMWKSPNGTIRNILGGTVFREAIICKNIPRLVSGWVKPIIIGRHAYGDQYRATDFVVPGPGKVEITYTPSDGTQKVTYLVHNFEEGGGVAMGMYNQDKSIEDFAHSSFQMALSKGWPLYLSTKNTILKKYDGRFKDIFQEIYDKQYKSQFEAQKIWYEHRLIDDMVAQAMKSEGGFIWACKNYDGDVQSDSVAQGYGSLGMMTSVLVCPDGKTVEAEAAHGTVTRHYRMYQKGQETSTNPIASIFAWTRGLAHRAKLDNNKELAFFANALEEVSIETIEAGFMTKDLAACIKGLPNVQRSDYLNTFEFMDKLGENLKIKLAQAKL
Sequence of Isocitrate dehydrogenase [NADP] cytoplasmic (Homo sapiens), O75874 [R132H] (O75874 whole entry R132H): as the sequence (O75874 whole entry) above, with R132H counted along it
Sequence of Isocitrate dehydrogenase [NADP] cytoplasmic (Homo sapiens, UniProt O75874, R132H) (O75874 2-414 R132H limits assumed): as the sequence (O75874 2-414 R132C limits assumed) above, with C131H counted along it

Regarding `C[C@H](Nc1nccc(N2C(=O)OC[C@@H]2[C@H](C)F)n1)c1ncn2c1CCc1cc(C(F)(F)F)ccc1-2`, the half-inhibitory concentration (IC50) in [1] is 15.9 nM; in data set [5], 8.2 nM; in data set [11], 6680 nM; in [16], 4 nM. Further, the Drug uptake entry in [2], in data set [3] and in data set [13] was “Active” throughout. In addition, the half-life in [4] is 2.5 h; in [12], 1.5 h. In [6], this compound showed a peak concentration (Cmax) of 1690 nM. The values for the AUC at 24 h in [7] and in data set [8] were 11 µM·h and 1.44 µM·h, respectively. For the same compound, the inhibition result (in the data set on HT-1080; in data set [15]) was “Active” in each case. Also, the Vd in data set [9] was found to be 2.3 L/kg. For the same compound, the bioavailability in [10] is 150%. The clearance in [14] was found to be 23 mL/min/kg.
